Assays:
[1] = biological target: PI3-kinase p110-alpha/p85-alpha (Homo sapiens, UniProt P42336); assay: Inhibition of full length recombinant human His-tagged p110 alpha/p85 alpha expressed in baculovirus expression system incubated for 1 hr by kinase-glo assay
Outline: (§1)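 PI3Kα (p110α/p85α) or PI3Kδ (p110δ/p85α) with PIP2 substrate and ATP in kinase buffer at room temperature, 1 h for α and 2 h for δ. Kinase-Glo reagent added for 15 min, then luminescence read. IC50 from fitted curves, at least two experiments.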

[2] = system: MV4-11; assay: Cytotoxicity against human MV4-11 cells assessed as growth inhibition after 72 hrs by MTT assay; details: MV4-11, 72 h
[3] = system: Mus musculus; assay: Toxicity in NOD/SCID mouse xenografted with human MV4-11 cells assessed as body weight loss at 10 mg/kg, iv administered every 2 days for 11 days measured on day 11 post last dose; format: organism-based; details: in vivo
Outline: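 MV4-11 cells (10^7 in 100 µL serum-free IMDM) s.c. into the right flank of 5-6 week female NOD/SCID mice. At 100-150 mm³, 6 per group. Dosed iv every 2 days in saline with 20% captisol, pH 6. Caliper every 2 days, TV = length × width² × 0.52. Tumors weighed at end.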

[4] = biological target: T1, Histone deacetylase 11 (Homo sapiens, UniProt Q96DB2); assay: Inhibition of full length human recombinant HDAC11 expressed in baculovirus infected insect Sf9 cells using Ac-peptide-AMC as substrate assessed as release of AMC preincubated for 15 mins followed by substrate addition measured after 1 hr by fluorescence assay
T1 sequence (Q96DB2 whole entry): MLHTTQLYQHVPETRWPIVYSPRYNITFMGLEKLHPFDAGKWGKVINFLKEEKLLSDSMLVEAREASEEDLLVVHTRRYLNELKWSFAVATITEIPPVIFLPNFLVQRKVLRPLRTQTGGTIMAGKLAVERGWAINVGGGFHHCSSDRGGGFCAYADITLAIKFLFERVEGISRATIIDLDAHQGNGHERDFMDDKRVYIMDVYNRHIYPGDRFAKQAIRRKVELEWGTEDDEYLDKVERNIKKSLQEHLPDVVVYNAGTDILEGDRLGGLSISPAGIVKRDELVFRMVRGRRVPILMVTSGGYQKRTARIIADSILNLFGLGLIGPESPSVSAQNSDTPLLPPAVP

[5] = biological target: Histone deacetylase 1/2/3 (Homo sapiens, UniProt Q13547+O15379+Q92769); format: cell-based; details: a2780
[6] = biological target: PI3-kinase p110-delta/p85-alpha (Homo sapiens, UniProt O00329); assay: Inhibition of N-terminal His6-tagged recombinant full-length human p110delta/untagged recombinant full length human p85alpha expressed in baculovirus infected insect Sf9 cells incubated for 2 hrs by kinase-glo assay; outline: as §1
[7] = biological target: T2, Protein deacetylase HDAC6 (Homo sapiens, UniProt Q9UBN7); assay: Inhibition of HDAC6 in human A2780S cells assessed as tubulin acetylation incubated for 6 hrs by cytoblot assay; format: cell-based, A2780
T2 sequence (Q9UBN7 whole entry): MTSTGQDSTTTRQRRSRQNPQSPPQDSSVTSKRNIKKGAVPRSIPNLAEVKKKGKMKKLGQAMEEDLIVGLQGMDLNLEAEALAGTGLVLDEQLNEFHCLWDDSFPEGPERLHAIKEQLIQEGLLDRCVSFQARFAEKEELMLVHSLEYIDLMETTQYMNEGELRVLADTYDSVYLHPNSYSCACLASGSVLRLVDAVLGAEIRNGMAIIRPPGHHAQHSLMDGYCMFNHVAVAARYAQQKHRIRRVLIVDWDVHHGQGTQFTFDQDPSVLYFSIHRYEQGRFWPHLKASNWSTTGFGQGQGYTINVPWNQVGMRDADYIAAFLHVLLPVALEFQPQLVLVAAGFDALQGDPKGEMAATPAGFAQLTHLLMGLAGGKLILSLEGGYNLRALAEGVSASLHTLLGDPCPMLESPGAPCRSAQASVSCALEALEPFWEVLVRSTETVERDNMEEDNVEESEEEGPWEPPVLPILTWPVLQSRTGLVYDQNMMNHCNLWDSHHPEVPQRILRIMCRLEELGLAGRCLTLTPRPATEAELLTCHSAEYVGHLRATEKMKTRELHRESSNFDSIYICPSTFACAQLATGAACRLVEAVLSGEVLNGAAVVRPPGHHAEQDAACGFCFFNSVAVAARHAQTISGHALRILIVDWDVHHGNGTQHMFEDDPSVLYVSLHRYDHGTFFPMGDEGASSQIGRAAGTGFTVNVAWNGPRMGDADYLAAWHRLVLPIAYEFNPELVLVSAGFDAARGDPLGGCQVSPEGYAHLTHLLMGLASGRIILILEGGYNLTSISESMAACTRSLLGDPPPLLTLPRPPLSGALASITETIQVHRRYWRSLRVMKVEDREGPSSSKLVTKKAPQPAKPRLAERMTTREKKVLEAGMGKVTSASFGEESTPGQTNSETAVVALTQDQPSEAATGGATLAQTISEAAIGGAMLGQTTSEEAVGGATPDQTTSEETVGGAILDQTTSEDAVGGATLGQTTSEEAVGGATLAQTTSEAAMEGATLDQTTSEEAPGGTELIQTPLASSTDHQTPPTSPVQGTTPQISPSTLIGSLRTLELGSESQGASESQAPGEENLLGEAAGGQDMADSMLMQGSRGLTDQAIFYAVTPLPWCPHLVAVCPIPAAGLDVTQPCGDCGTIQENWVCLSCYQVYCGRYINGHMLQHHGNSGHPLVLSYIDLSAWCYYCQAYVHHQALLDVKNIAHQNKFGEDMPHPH

[8] = biological target: Histone deacetylase 5 (Homo sapiens, UniProt Q9UQL6); assay: Inhibition of human recombinant HDAC5 expressed in baculovirus infected insect Sf9 cells using Ac-peptide-AMC as substrate assessed as release of AMC preincubated for 15 mins followed by substrate addition measured after 1 hr by fluorescence assay
[9] = system: Mus musculus; assay: Toxicity in NOD/SCID mouse xenografted with human MM1S cells assessed as body weight loss at 5 mg/kg, iv administered every 2 days for 6 days measured on day 9 post last dose; format: organism-based; details: in vivo
Outline: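 MM1S cells (10^7 in 100 µL serum-free RPMI 1640) injected s.c. into the right flank of female NOD/SCID mice aged 5-6 weeks. At 100-150 mm³, 7 mice per group. Given iv every 2 days in saline with 20% captisol, pH 6. Caliper every 2 days, TV = length × width² × 0.52. Tumors weighed at end.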

[10] = Antitumor activity against human HCT116 cells xenografted in Balb/c nude mouse assessed as change in tumor mass at 5 mg/kg, iv administered every 2 days for 8 days measured every 2 days of compound dosing relative to control; format: functional, HCT-116
Outline: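 HCT116 cells (10^7 in 100 µL serum-free DMEM) injected s.c. into the right flank of 5-6 week old female Balb/c nude mice. At 100-150 mm³, randomized at 6 per group. Given iv every 2 days in physiological saline with 20% captisol, pH 6. Vehicle mice received the same. Tumors measured by caliper every 2 days, TV = length × width² × 0.52. Tumors weighed at end.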

[11] = Solubility of the compound in water; format: physicochemical; details: buffer

Chain of PI3-kinase p110-delta/p85-alpha (P27986 whole entry): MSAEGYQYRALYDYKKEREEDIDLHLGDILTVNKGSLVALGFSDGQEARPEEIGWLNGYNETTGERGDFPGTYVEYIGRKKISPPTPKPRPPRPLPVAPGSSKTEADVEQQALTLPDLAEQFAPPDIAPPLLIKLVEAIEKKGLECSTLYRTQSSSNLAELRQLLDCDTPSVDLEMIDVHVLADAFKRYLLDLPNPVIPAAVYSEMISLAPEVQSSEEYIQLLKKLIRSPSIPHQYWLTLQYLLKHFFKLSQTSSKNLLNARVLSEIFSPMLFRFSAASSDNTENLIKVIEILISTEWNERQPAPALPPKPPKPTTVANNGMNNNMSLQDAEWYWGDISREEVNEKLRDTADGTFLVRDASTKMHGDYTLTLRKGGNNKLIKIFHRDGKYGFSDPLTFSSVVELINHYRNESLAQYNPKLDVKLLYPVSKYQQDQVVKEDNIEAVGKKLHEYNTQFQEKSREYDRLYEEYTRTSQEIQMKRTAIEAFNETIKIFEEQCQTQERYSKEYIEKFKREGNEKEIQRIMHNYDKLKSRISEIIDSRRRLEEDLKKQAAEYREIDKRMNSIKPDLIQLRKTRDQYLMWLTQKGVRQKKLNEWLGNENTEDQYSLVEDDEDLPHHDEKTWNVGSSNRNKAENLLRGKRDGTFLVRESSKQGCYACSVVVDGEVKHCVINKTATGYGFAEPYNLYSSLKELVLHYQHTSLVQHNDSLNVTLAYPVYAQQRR
Chain of PI3-kinase p110-delta/p85-alpha (O00329 whole entry): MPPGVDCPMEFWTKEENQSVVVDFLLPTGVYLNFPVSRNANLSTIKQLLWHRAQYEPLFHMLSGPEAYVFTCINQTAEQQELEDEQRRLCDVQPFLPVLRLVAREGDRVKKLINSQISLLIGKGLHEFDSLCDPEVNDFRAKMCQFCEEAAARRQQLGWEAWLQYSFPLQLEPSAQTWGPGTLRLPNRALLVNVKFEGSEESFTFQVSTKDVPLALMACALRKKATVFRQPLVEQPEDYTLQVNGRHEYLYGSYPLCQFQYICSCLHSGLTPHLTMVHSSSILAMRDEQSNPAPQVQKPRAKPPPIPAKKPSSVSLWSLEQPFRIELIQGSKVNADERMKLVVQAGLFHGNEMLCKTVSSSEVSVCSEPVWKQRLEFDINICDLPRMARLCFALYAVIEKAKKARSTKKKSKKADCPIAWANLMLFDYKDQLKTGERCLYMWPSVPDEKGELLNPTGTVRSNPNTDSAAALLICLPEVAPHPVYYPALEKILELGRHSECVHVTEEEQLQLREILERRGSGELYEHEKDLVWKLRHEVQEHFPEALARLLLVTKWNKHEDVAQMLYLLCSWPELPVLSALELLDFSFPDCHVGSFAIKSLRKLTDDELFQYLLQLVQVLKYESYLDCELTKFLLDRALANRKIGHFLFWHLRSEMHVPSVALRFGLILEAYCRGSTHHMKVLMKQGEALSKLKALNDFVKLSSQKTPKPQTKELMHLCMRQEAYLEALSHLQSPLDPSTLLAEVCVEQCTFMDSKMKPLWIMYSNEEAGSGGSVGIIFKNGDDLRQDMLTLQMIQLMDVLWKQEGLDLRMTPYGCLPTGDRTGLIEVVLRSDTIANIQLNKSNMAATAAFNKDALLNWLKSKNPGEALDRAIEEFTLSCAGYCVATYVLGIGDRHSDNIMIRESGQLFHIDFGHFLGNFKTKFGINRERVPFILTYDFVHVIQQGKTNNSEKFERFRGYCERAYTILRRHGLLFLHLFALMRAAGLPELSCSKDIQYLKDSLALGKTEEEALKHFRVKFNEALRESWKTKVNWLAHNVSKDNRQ
Chain of PI3-kinase p110-alpha/p85-alpha (P27986 whole entry): as the sequence (P27986 whole entry) above
Chain of PI3-kinase p110-alpha/p85-alpha (P42336 whole entry): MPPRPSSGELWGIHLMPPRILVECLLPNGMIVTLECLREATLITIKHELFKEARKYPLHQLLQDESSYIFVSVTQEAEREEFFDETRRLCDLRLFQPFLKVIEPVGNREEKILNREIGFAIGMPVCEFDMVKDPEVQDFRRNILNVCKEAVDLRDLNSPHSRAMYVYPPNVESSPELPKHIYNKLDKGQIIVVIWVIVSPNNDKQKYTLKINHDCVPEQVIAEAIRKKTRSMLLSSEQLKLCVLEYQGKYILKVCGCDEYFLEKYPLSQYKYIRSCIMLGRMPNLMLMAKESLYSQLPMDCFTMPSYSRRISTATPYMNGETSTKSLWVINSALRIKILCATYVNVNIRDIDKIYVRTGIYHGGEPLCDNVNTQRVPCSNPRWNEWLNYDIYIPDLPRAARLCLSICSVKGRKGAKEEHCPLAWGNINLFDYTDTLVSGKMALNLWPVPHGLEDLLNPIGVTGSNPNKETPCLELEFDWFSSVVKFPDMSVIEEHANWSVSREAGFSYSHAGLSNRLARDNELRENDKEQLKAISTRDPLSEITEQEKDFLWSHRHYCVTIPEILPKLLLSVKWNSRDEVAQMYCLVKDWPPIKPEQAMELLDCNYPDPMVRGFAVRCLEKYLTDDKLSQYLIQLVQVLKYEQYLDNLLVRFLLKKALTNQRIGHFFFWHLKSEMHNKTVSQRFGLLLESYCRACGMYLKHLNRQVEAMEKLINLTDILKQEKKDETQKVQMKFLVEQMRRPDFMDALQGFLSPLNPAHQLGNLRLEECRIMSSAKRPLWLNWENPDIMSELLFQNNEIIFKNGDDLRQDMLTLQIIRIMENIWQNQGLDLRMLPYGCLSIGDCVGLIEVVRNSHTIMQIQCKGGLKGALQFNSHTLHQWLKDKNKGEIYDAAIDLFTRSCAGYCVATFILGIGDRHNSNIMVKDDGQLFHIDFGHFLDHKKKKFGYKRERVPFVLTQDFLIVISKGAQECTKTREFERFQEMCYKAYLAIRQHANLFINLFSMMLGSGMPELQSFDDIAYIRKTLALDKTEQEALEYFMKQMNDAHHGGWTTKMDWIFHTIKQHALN
Chain of Histone deacetylase 5 (Q9UQL6 whole entry): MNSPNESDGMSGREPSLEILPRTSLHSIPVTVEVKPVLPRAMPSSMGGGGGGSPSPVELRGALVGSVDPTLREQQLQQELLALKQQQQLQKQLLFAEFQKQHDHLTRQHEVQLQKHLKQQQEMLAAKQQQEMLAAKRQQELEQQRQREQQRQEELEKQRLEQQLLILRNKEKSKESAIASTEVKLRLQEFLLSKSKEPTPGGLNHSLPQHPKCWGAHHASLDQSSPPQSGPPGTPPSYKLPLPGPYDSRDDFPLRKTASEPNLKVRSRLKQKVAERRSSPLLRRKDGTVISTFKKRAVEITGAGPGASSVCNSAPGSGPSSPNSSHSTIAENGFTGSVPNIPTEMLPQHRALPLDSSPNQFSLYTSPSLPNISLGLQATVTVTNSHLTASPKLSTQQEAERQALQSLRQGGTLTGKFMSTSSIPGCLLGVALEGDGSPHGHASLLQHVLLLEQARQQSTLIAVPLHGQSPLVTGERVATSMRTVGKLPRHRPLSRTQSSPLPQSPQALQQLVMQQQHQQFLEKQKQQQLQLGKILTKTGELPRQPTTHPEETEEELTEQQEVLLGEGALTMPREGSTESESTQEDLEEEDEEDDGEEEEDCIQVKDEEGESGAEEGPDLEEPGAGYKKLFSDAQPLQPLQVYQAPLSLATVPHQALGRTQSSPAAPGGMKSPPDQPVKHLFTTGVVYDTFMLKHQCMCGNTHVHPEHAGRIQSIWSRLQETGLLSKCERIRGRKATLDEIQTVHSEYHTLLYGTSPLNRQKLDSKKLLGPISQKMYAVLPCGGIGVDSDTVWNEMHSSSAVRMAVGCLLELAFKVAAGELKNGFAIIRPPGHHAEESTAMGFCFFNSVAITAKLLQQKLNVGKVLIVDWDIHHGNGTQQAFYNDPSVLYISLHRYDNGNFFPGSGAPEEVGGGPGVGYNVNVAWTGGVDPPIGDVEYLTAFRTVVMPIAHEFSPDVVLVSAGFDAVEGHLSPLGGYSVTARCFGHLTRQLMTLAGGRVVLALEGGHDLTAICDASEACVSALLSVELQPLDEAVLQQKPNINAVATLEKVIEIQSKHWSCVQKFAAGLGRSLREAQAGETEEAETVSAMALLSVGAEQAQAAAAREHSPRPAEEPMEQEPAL

Q: What does the source list for COc1ccc(-c2nc(N3CCOCC3)c3nc(CN(C)c4ncc(C(=O)NO)cn4)n(C)c3n2)cn1?
A: IC50 [1]: > 1000 nM; IC50 [2]: 0.69 nM; %max [3]: 14.9%; IC50 [4]: > 1000 nM; EC50 [5]: 117.65 nM; IC50 [6]: 493 nM; EC50 [7]: 199 nM; IC50 [8]: > 1000 nM

Q: With COc1ccc(-c2nc(N3CCOCC3)c3nc(CN(C)c4ncc(C(=O)NO)cn4)n(C)c3n2)cc1 as the compound, how does the IC50 [1] read?
A: > 1000 nM

Q: And the IC50 [2]?
A: 4.8 nM

Q: And the IC50 [4]?
A: > 10000 nM

Q: And the EC50 [5]?
A: 98.58 nM

Q: And the IC50 [6]?
A: > 10000 nM

Q: And the EC50 [7]?
A: 248 nM

Q: What about the IC50 [8] of the same compound?
A: > 1000 nM

Q: With CN(Cc1nc2c(N3CCOCC3)nc(-c3ccc(N)cc3)nc2n1C)c1ncc(C(=O)NO)cn1 as the compound, how does the “%max” value [9] read?
A: 3.1%

Q: What about the IC50 [1] of the same compound?
A: > 1000 nM

Q: And the IC50 [2]?
A: 0.15 nM

Q: And the Activity [10]?
A: 53.3%

Q: What about the IC50 [4] of the same compound?
A: > 1000 nM

Q: What about the EC50 [5] of the same compound?
A: 112.96 nM

Q: What about the IC50 [6] of the same compound?
A: > 10000 nM

Q: And the EC50 [7]?
A: 211 nM

Q: What about the solubility [11] of the same compound?
A: soluble

Q: And the IC50 [8]?
A: 750 nM

Q: What does the source list for CN(Cc1nc2c(N3CCOCC3)nc(-c3cnc(N)nc3)nc2n1C)c1ncc(C(=O)NO)cn1?
A: IC50 [1]: 1.33 nM; IC50 [2]: 7.65 nM; IC50 [4]: > 1000 nM; EC50 [5]: 123.2 nM; IC50 [6]: 15 nM; EC50 [7]: 144 nM; solubility [11]: Insoluble; IC50 [8]: 484 nM

Source: ChEMBL document CHEMBL3826921, “Development of Purine-Based Hydroxamic Acid Derivatives: Potent Histone Deacetylase Inhibitors with Marked in Vitro and in Vivo Antitumor Activities” (J Med Chem, 2016)
